Measured values reported in publication PMC3793015 (Journal of agricultural and food chemistry, 2013).

What was measured:
RAW 264.7 = experiment: Cytotoxicity of α-MG; assay type: cell-based, murine; settings: read-out: IC50 (cytotoxicity); RAW 264.7, 24 h, 10% FBS delivery
Procedure, shortened: (§1)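 Cytotoxicity was judged by phase-contrast morphology and MTT reduction to formazan after exposure to increasing compound concentrations. Exposure was 24 h for RAW 264.7, MDM, HepG2 and HT-29, 8 h for PMA-differentiated THP-1, and 4 h for differentiated Caco-2. Delivery was DMSO into 10% FBS medium for RAW 264.7, THP-1 and HepG2; FBS-complexed compound at 10% FBS in RPMI 1640 for MDM; Tween 40 micelles for Caco-2 and HT-29.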

THP-1 = experiment: Cytotoxicity of α-MG; assay type: cell-based, human; settings: read-out: IC50 (cytotoxicity); THP-1, 8 h, 10% FBS delivery
Procedure, shortened: as §1

MDM = experiment: Cytotoxicity of α-MG; assay type: cell-based, human; settings: read-out: IC50 (cytotoxicity), 24 h, 10% FBS delivery
Procedure, shortened: as §1

Caco-2 = experiment: Cytotoxicity of α-MG; assay type: cell-based, human; settings: read-out: IC50 (cytotoxicity); Caco-2, 4 h, Tween 40 delivery
Procedure, shortened: as §1

HT-29 = experiment: Cytotoxicity of α-MG; assay type: cell-based, human; settings: read-out: IC50 (cytotoxicity); HT-29, 24 h, Tween 40 delivery
Procedure, shortened: as §1

[1] = system: LPS-induced production of NO in RAW 264.7 cells; experiment: LPS-induced production of NO; assay type: cell-based, murine; settings: RAW 264.7, data not shown
Procedure, shortened: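 RAW 264.7 cells, 2 days post-confluence, were pretreated 2 h with compound (DMSO stock into 10% FBS medium). They were then stimulated 16 h with 5 ng/mL E. coli O111:B4 LPS. NO production was estimated as medium nitrite by the Griess reaction.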

[2] = system: IL-8 secretion by macrophage-like THP-1 cells; experiment: IL-8 secretion; assay type: cell-based, human
Procedure, shortened: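 THP-1 cells, differentiated with 100 nM PMA for 48 h, were pretreated with compound added as a DMSO stock to 10% FBS medium, then stimulated with E. coli O111:B4 LPS. Supernatant IL-8 was measured by ELISA in LPS-treated and unstimulated cultures.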

[3] = system: TNF-α secretion by MDM cells; experiment: TNF-α secretion; assay type: cell-based, human
Procedure, shortened: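 Primary macrophages came from buffy-coat monocytes (Ficoll, clumping), differentiated 6 days with 50 ng/mL M-CSF (97% pure by CD14/CD11b). Compound was delivered in FBS at 10% FBS in RPMI 1640. Cells were then stimulated with E. coli O111:B4 LPS or left unstimulated. Secreted TNF-α was quantified by ELISA.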

[4] = system: TNF-α secretion by HepG2 cells; experiment: TNF-α secretion; assay type: cell-based, human
Procedure, shortened: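 HepG2 monolayers, 2 days post-confluence, were pretreated with compound (DMSO stock into 10% FBS medium) and then stimulated with phorbol 12-myristate 13-acetate. Secreted TNF-α was quantified by ELISA in activated and nonactivated cultures.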

RAW 264.7 cells = experiment: Cellular uptake and metabolism of α-MG; assay type: in vitro ADME, murine
Procedure, shortened: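 RAW 264.7 cells, 2 days post-confluence, received 7.7 μM compound (DMSO stock into 10% FBS medium) for 24 h. LPS-activated cultures had 5 ng/mL LPS for 4 h, then a PBS wash, before compound. Cells and medium were collected together because some cells were nonadherent. Samples were extracted and analysed by RP-HPLC for free and glucuronidated/sulfated xanthones, as % of initial concentration.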

THP-1 cells = experiment: Cellular uptake and metabolism of α-MG; assay type: in vitro ADME, human
Procedure, shortened: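 THP-1 monocytes were differentiated with 100 nM PMA for 48 h, then exposed 24 h to 5.2 μM compound (DMSO stock into 10% FBS medium). Activated cultures were pre-exposed to 5 ng/mL LPS for 4 h and washed with PBS. Spent medium and cells were collected separately, extracted and analysed by RP-HPLC for free and glucuronidated/sulfated xanthones. Amounts are % of initial compound; mean ± SD, n ≥ 5.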

MDM cells = experiment: Cellular uptake and metabolism of α-MG; assay type: in vitro ADME, human; settings: 24 h
Procedure, shortened: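 Monocytes came from buffy-coat mononuclear cells, isolated on Ficoll and by clumping, then differentiated 6 days with 50 ng/mL M-CSF (97% CD14/CD11b-positive). Compound (3.3 μM) was delivered in 100% FBS, diluted to 10% FBS in RPMI 1640, for 24 h. Activated cultures first had 100 ng/mL LPS for 4 h, then a PBS wash. Medium and cells were analysed separately by RP-HPLC, including conjugates; mean ± SD, n ≥ 5.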

HepG2 cells = experiment: Cellular uptake and metabolism of α-MG; assay type: in vitro ADME, human
Procedure, shortened: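 HepG2 monolayers, 2 days post-confluence, received 9.0 μM compound as a DMSO stock added to 10% FBS medium for 24 h. Activated cultures had 10 ng/mL TNF-α for 4 h and a PBS wash first. Medium and cells were collected separately, extracted and analysed by RP-HPLC for free and glucuronidated/sulfated xanthones. Quantification used retention time, UV spectrum and five-point standard curves, as % of initial amount; mean ± SD, n ≥ 5.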

[5] = RAW 264.7, combined medium and cells, 7.7 μM, 24 h
[6] = 24 h after addition of α-MG, control cultures, nd: not detected

For `COc1c(O)cc2oc3cc(O)c(CC=C(C)C)c(O)c3c(=O)c2c1CC=C(C)C` [α-MG, α-mangostin], the IC50 (RAW 264.7) was 23 µM, the IC50 (THP-1) was 23 µM and the IC50 (MDM) was > 12 µM. The IC50 (Caco-2) was > 80 µM, the IC50 (HT-29) was 180 µM and the “inhibition of LPS-induced production of NO” value (“inhibition … of NO” for short) ([1]; 1 μM) was 50%. The “inhibition … of NO” value ([1]; 3 μM) was 61%, the “inhibition … of NO” value ([1]; 10 μM) was 78% and the “inhibition of IL-8 chemokine secretion” value ([2]; activated THP-1, 10 μM pretreatment 4 h, LPS 0.1 ng/mL 4 h) was 30–40%. For the same compound, the “effect on secretion of IL-8” value ([2]; nonactivated THP-1 cultures) was “not altered”, the “TNF-α secretion in absence vs presence of α-MG” value ([3]; 0.7 μM, LPS-treated MDM, p > 0.05, data not shown) was “similar” and the “effect on TNF-α secretion” value ([3]; 0.7 μM, nonactivated MDM, p < 0.05, data not shown) was “increased”. The “increase of LPS-stimulated secretion of TNF-α” value ([3]; MDM, 4.5 μM pretreatment 4 h, LPS 100 ng/mL 10 h) was “more than 50%”, the “effect on basal secretion of TNF-α” value ([3]; nonactivated MDM cultures) was “more than doubled” and the “attenuation of TNF-α secretion” value ([4]; PMA-activated HepG2, 7 μM pretreatment 16 h, PMA 50 ng/mL 4 h) was 22%. The “effect on secretion of TNF-α” value ([4]; nonactivated HepG2 cultures) was “not altered”, the “recovery of α-MG” value (RAW 264.7 cells; RAW 264.7, 24 h incubation) was 80 ± 6% and the “ratio of free to conjugated xanthones, activated vs control” value (RAW 264.7 cells; RAW 264.7, LPS treatment, data not shown) was “increased”. The “free α-MG, of initial concentration” value (RAW 264.7 cells; [5]) was 18 ± 3%, the “glucuronidated/sulfated conjugates, of initial concentration” value (RAW 264.7 cells; [5]) was 61 ± 6% and the “xanthone in media, THP-1” value (THP-1 cells; 0 h, amount of α-MG at start) was 33710 ± 161 pmol/dish. For the same compound, the “intracellular profile table, α-MG at 0 h, THP-1” value (THP-1 cells; 0 h, control cultures) was 33710 ± 161 pmol/dish, the “intracellular xanthone, THP-1” value (THP-1 cells; [6]) was 11439 ± 995 pmol/dish and the “intracellular ratio of free to conjugated xanthones, activated vs control” value (THP-1 cells; THP-1, 5 ng/mL LPS 4 h before α-MG, 24 h, p < 0.05) was “increased”. The “free xanthones in cells, of initial α-MG” value (THP-1 cells; THP-1, 5.2 μM, 24 h, control) was 20 ± 4%, the “free xanthones in spent medium, of initial α-MG” value (shortened to “free xanthones in spent medium”) (THP-1 cells; THP-1, 5.2 μM, 24 h, control) was 40 ± 1% and the “phase II conjugates in cells, of initial α-MG” value (THP-1 cells; THP-1, 5.2 μM, 24 h, control) was 14 ± 3%. The “recovery of xanthones, of α-MG added” value (THP-1 cells; THP-1, 24 h incubation) was 75 ± 6%, the “free xanthones in spent medium” value (MDM cells; 3.3 μM, control) was 57 ± 4% and the “free α-MG in cells, of total” value (MDM cells; 3.3 μM, control) was 22 ± 5%. The “glucuronidated/sulfated conjugates of α-MG in cells, of total” value (MDM cells; 3.3 μM, control) was 20 ± 10%, the “recovery of α-MG equivalents added” value (MDM cells) was 99 ± 12% and the “xanthone in media, HepG2” value (HepG2 cells; 0 h, amount of α-MG at start) was 17834 ± 115 pmol/dish. The “intracellular profile table, α-MG at 0 h, HepG2” value (HepG2 cells; 0 h, control cultures) was 17834 ± 115 pmol/dish, the “intracellular xanthone, HepG2” value (HepG2 cells; [6]) was 9344 ± 298 pmol/dish and the “intracellular ratio of free to conjugated xanthones, activated vs control” value (HepG2 cells; HepG2, 10 ng/mL TNF-α 4 h before α-MG, 24 h, p < 0.05) was “increased”. For the same compound, the “free xanthones in spent medium” value (HepG2 cells; HepG2, 9.0 μM, 24 h, control) was 36 ± 2%, the “free α-MG in cells, of total” value (HepG2 cells; HepG2, 9.0 μM, 24 h, control) was 27 ± 3% and the “glucuronidated/sulfated conjugates of α-MG in cells, of total” value (HepG2 cells; HepG2, 9.0 μM, 24 h, control) was 29 ± 3%. For the same compound, the “recovery of α-MG equivalents added” value (HepG2 cells; HepG2, 24 h) was 91 ± 4%.
